Experimental data: article PMC5167571 (Molecular pharmaceutics, 2015)
Starred links: 1 amine or outer side, 2 acyl side, 3 side chain; linkers in the order of their positions; H or OH if unused. Non-standard residues stand in square brackets, D forms with d. Residues, ends and D or L forms follow the SMILES beside them. *: point of attachment. DOTA = O=C(O)CN1CCN(CC(=O)O)CCN(CC(=O)*)CCN(CC(=O)O)CC1; Acryloyl(3-(3-pyridyl),E) = O=C(/C=C/c1cccnc1)*; X1 = O=C(Cc1ccc(N[*:1])cc1)[*:2]; Aad = N[C@@H](CCCC(=O)O)C(=O)O; NH(2-Me-phenyl) = Cc1ccccc1N*; PEG4 = NCCOCCOCCOCCOCCC(=O)O; Ac6c = NC1(C(=O)O)CCCCC1; CO = O=C([*:1])[*:2]

Legend:
VLA-4 (integrin α4β1) = VLA-4 (integrin α4β1) (Mus musculus, UniProt P09055+Q00651); assay: Competitive binding assay with ^64Cu-NODAGA-PEG4-LLP2A in B16F10 melanoma cells; conditions: VLA-4, B16F10 cells; Ki of Ga conjugate vs Kd of Lu conjugate
Sequence of VLA-4 (integrin α4β1) (Q00651 41-1039): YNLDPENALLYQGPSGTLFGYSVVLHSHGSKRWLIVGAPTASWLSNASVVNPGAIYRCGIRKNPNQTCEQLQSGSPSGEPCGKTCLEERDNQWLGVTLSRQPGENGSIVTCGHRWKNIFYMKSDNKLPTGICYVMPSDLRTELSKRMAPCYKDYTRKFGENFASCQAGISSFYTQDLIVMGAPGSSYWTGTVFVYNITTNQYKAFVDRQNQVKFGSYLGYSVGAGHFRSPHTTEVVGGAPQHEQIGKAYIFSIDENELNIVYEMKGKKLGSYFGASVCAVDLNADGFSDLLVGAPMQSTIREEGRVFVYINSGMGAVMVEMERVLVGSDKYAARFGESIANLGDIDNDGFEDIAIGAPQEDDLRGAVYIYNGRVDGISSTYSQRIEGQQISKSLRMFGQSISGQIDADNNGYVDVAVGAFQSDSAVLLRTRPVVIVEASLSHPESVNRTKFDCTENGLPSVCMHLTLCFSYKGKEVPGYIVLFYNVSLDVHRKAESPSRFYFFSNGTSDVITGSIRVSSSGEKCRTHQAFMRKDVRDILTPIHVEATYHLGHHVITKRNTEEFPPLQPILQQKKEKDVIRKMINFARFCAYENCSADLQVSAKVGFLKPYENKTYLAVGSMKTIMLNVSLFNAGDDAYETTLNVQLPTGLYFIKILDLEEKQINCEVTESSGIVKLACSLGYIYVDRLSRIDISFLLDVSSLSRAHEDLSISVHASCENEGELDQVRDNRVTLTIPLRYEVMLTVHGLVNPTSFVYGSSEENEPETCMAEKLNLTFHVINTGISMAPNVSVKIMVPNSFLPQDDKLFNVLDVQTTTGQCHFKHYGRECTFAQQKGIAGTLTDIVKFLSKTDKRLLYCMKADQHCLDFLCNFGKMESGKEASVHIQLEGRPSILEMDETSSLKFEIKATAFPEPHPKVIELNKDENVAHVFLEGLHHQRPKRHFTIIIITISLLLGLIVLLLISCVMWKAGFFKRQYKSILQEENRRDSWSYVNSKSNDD
Sequence of VLA-4 (integrin α4β1) (P09055 21-798): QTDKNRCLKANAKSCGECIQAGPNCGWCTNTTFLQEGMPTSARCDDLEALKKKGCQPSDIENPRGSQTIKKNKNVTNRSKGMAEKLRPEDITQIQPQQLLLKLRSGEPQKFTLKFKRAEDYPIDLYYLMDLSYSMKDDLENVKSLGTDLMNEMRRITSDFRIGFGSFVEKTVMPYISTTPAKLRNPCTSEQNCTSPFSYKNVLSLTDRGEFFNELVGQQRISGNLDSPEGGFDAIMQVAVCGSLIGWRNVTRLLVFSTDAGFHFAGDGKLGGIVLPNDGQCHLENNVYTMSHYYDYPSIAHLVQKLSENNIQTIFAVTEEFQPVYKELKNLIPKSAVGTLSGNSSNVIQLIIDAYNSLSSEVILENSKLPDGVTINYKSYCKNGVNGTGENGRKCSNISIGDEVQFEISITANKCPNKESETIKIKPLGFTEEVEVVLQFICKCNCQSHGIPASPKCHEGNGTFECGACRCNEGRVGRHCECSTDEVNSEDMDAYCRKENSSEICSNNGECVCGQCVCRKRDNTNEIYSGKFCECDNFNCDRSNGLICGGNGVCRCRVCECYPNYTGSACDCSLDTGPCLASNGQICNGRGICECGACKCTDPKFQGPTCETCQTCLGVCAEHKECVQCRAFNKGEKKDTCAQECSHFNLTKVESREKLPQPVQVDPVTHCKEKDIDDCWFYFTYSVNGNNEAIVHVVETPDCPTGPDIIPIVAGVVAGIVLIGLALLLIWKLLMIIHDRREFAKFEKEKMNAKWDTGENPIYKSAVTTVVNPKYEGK
Outline: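 Both assays used B16F10 cells (10⁵/well, seeded 24 h earlier) in HBSS/0.1% BSA/1 mM Mn²⁺ on ice. […] Kd: ¹⁷⁷Lu conjugate (0.2–40 nM), 2 h, n = 3, with nonspecific binding from a 15 μg LLP2A-PEG₄ block. Cell-bound counts were normalized to BCA protein and fitted for Kd and Ki.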

[1] = Biodistribution of ^68Ga-DOTA-PEG4-LLP2A; assay type: in vivo, mouse; conditions: C57BL/6, mouse, iv, 5.55 MBq, total radioactivity
Outline: (§1)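 Mice bearing s.c. right-shoulder B16F10 tumors (10⁶ cells in PBS) received the ⁶⁸Ga tracer i.v. (5.55 MBq, 277 ng), n = 4 per group. They were sacrificed at 1 h. A blocking group received tracer premixed with 100 μg LLP2A-PEG₄. Tissues and tumor were weighed and γ-counted, and decay-corrected %ID/g was calculated against a standard. Data are mean ± SD.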

[2] = test system: B16F10 tumor-bearing C57BL/6 mice; assay: Biodistribution of ^68Ga-DOTA-PEG4-LLP2A; assay type: in vivo, mouse; conditions: 360-fold excess of LLP2A-PEG4 (100 μg), 1 h
Outline: as §1

[3] = Biodistribution of ^177Lu-DOTA-PEG4-LLP2A; assay type: in vivo, mouse; conditions: C57BL/6, mouse, iv, 3.6 MBq, total radioactivity
Outline: (§2)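 B16F10 cells (10⁶ in PBS) were implanted s.c. in the right shoulder of 6–8-week-old C57BL/6 mice. ¹⁷⁷Lu conjugate (3.6 MBq, 90 ng) was given i.v., n = 5 per group. Animals were killed at 4, 24, 48, 72 and 96 h. Blood, organs, muscle, bone and tumor were weighed and γ-counted. Values are decay-corrected %ID/g against an injected-dose standard, shown as tumor/blood and tumor/muscle ratios, mean ± SD.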

[4] = test system: B16F10 tumor-bearing C57BL/6 mice; assay: Biodistribution of ^177Lu-DOTA-PEG4-LLP2A; assay type: in vivo, mouse; conditions: 4 h postinjection, i.v.
Outline: as §2

B16F10 cells = assay: Internalization assay; assay type: cell-based, mouse; conditions: 37 °C; for Internalized agent: 12 ng/well, n = 3

## Cc1ccccc1NC(=O)Nc1ccc(CC(=O)N[C@@H](CCCCNC(=O)/C=C/c2cccnc2)C(=O)N[C@@H](CCCC(=O)O)C(=O)NC2(C(=O)NCCOCCOCCOCCOCCC(=O)N[C@@H](CCCCNC(=O)CN3CCN(CC(=O)O)CCN(CC(=O)O)CCN(CC(=O)O)CC3)C(N)=O)CCCCC2)cc1 [^68Ga-DOTA-PEG4-LLP2A, metal not drawn] ({NH(2-Me-phenyl)-CO}-[X1]K(Acryloyl(3-(3-pyridyl),E))[Aad][Ac6c][PEG4]K(DOTA)-NH2; N-terminus and C-terminus assumed)
VLA-4 (integrin α4β1)
  fold higher affinity than the ^177Lu-labeled conjugate: 3 fold
[1]; bone marrow
  tissue uptake at 1 h: 3.2 ± 0.7 %ID/g
[1]; kidneys
  tissue uptake at 1 h: 3.7 ± 0.9 %ID/g
[1]; liver
  tissue uptake at 1 h: 1.9 ± 0.4 %ID/g
[1]; spleen
  tissue uptake at 1 h: 5.4 ± 1.7 %ID/g
[1]; thymus
  tissue uptake at 1 h: 4.6 ± 0.5 %ID/g
[1]; tumor
  tissue uptake at 1 h: 9.1 ± 0.9 %ID/g
[1]; tumor/blood
  tissue to tissue ratio at 1 h: 5.8 ± 1.5
[1]; tumor/muscle
  tissue to tissue ratio at 1 h: 9.7 ± 1.5
[2]
  uptake in blocking study: reduction of uptake

## Cc1ccccc1NC(=O)Nc1ccc(CC(=O)N[C@@H](CCCCNC(=O)/C=C/c2cccnc2)C(=O)N[C@@H](CCCC(=O)O)C(=O)NC2(C(=O)NCCOCCOCCOCCOCCC(=O)N[C@@H](CCCCNC(=O)CN3CCN(CC(=O)O)CCN(CC(=O)O)CCN(CC(=O)O)CC3)C(N)=O)CCCCC2)cc1 [^177Lu-DOTA-PEG4-LLP2A, metal not drawn] ({NH(2-Me-phenyl)-CO}-[X1]K(Acryloyl(3-(3-pyridyl),E))[Aad][Ac6c][PEG4]K(DOTA)-NH2; N-terminus and C-terminus assumed)
[3]; bone (likely bone marrow)
  tissue uptake at 4 h: 10.1 ± 3.5 %ID/g
[3]; bone
  tissue uptake at 24 h: 4.1 ± 0.4 %ID/g
  tissue uptake at 48 h: 2.7 ± 0.6 %ID/g
  tissue uptake at 72 h: 2.2 ± 0.5 %ID/g
  tissue uptake at 96 h: 1.6 ± 0.6 %ID/g
[3]; kidney
  tissue uptake at 24 h: 2.4 ± 0.3 %ID/g
[3]; kidneys
  tissue uptake at 4 h: 6.5 ± 1.5 %ID/g
[3]; liver
  tissue uptake at 4 h: 2.8 ± 0.4 %ID/g
  tissue uptake at 24 h: 1 ± 0.1 %ID/g
[3]; lungs
  tissue uptake at 4 h: 5.9 ± 0.8 %ID/g
[3]; spleen
  tissue uptake at 4 h: 27.1 ± 3.1 %ID/g
  tissue uptake at 24 h: 10.1 ± 4.1 %ID/g
  tissue uptake at 48 h: 7.4 ± 1.4 %ID/g
  tissue uptake at 72 h: 4.7 ± 1.5 %ID/g
  tissue uptake at 96 h: 3.7 ± 1.1 %ID/g
[3]; thymus
  tissue uptake at 4 h: 9.7 ± 1.7 %ID/g
  tissue uptake at 24 h: 5.6 ± 0.9 %ID/g
  tissue uptake at 48 h: 4.1 ± 0.2 %ID/g
  tissue uptake at 72 h: 2.7 ± 0.5 %ID/g
  tissue uptake at 96 h: 1.7 ± 0.2 %ID/g
[3]; tumor
  tissue uptake at 4 h: 31.5 ± 7.8 %ID/g
  tissue uptake at 24 h: 5.4 ± 1.5 %ID/g
  tissue uptake at 48 h: 1.7 ± 0.4 %ID/g
  tissue uptake at 72 h: 0.9 ± 0.4 %ID/g
  tissue uptake at 96 h: 0.4 ± 0.07 %ID/g
[3]; tumor/blood
  tissue to tissue ratio at 4 h: 36 ± 10
  tissue to tissue ratio at 24 h: 186 ± 26
  tissue to tissue ratio at 48 h: 61 ± 13
  tissue to tissue ratio at 72 h: 35 ± 37
  tissue to tissue ratio at 96 h: 25 ± 16
[3]; tumor/muscle
  tissue to tissue ratio at 4 h: 21 ± 7
  tissue to tissue ratio at 24 h: 18 ± 3
  tissue to tissue ratio at 48 h: 9 ± 1
  tissue to tissue ratio at 72 h: 6 ± 3
  tissue to tissue ratio at 96 h: 3 ± 0.4
[4]; 3.6 MBq, 90 ng, n = 5, mean ± SD
  tumor uptake: 31.3 ± 7.8 % ID/g
[4]; n = 5
  uptake in the muscle, heart, and blood: minimal uptake
B16F10 cells; 30 min (maximum uptake)
  Internalized agent: 341 ± 110 fmol/mg
B16F10 cells; 2 h
  Internalized agent: 343 ± 53 fmol/mg
B16F10 cells; 4 h
  Internalized agent: 303 ± 41 fmol/mg
B16F10 cells; internalized rapidly
  time to internalization post addition: < 15 min
